The structures appear in SMILES notation.

The nature of the data set: Toxicity liver stage against HepG2, at 10uM. It is filed as cell-based. Further details: test concentration 10 uM, cell line HepG2-A16-CD81EGFP. Conditions: human, HepG2-A16-CD81EGFP cells; read-out: INHIBITION
In outline: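 Uninfected HepG2-A16-CD81EGFP cells, 3 × 10^3 per well, 1536-well, plated on prespotted compound at 10 μM final, parasite-free screening media added to match infected plates; puromycin 10 μM positive, DMSO 0.5% negative; run in parallel with 48 h PbLuc assay at 37 °C, 5% CO2; viability by CellTiter-Glo luminescence, normalized to controls.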
With `O=C(NCCN1CCOCC1)N1CCN(c2ccccc2)CC1`, the cytotoxicity at 10 µM was determined as 8.84%.
Under `Cc1ccnc(NC(=O)c2ccc(Br)o2)c1` stands -10.5%.
In the case of `O=C1NC[C@H]2CN(Cc3nccs3)CCN12`, the cytotoxicity at 10 µM was -4.9%.
Under `CC(=O)NC[C@H]1COCc2nc3cc(S(C)(=O)=O)ccc3n21` stands 0.722%; under `O=C1CCC(c2ccc(Cl)cc2)=NN1CN1CCCCCC1`, 35.7%; under `COCCn1cc(CC(=O)Nc2nc3c(s2)CCC3)c2ccccc21`, 32.8%.
As for `COC(=O)c1ccc(C(=O)NCC(O)c2cccn2C)cc1` (centres undefined), the cytotoxicity at 10 µM was -3.84%.
The same measure for `COc1ccc(C[C@H]2CNCC[C@@H]2OCC2CC2)cc1`: -1.24%; for `c1nc2n(c1CN1CCOCC1)CCN(C1CCOC1)CC2` (centres undefined): -136%.
Turning to `COCC(=O)N1CCc2nc(C(=O)Nc3cccnc3)sc2CC1`, the cytotoxicity at 10 µM came to 7.98%.
Take `Cc1noc(C)c1CN1CC2(CCN(C(=O)c3ccc[nH]3)C2)CC1=O` (centres undefined): the cytotoxicity at 10 µM is 6.27%.
`Cn1cc(-c2cnc(N3CCOCC3)nc2)cc1C(=O)N1CCCC1`: the cytotoxicity at 10 µM is -10.6%.
Regarding `Cc1cccc(C(=O)Oc2cc(=O)n3cccc(C)c3n2)c1`, the cytotoxicity at 10 µM came out at 1.11%.
Under `Fc1cnc(N2CCC3(COCc4cnc(NCC5CC5)nc43)C2)nc1` (centres undefined) stands -4.43%.
As to `COCCNC(=O)Cn1c(-c2ccco2)cc2cccnc21`, the cytotoxicity at 10 µM is -5.09%.
Under `Nc1nccnc1C1CN(C(=O)COc2cccnc2)CCO1` (centres undefined) stands -1.83%.
The same measure for `COCCNc1nnc(-c2ccccn2)s1`: 6.1%.
The same measure for `CN1CCNC(Cc2ccc(-c3cccs3)cc2)C1=O` (centres undefined): -29.3%; for `Cc1cc(C)n(CCCC(=O)N2CCc3ncc(Cl)cc3C2)n1`: -25.3%; for `CN(CC1(O)CCCN(c2ccccn2)C1)C(=O)CC1CCOCC1` (centres undefined): -5.44%.
Turning to `Cc1cccc2nc(CN3CCC(N4CCN(C)C4=O)CC3)cn12`, the cytotoxicity at 10 µM was -0.337%.
Under `O=C(Nc1ccc(-c2ccccc2)cn1)C1CCN(C(=O)C2CC2)CC1` stands -14.8%; under `Cc1nc2cc(=O)[nH]n2c(C)c1CNC(=O)C(C)(C)c1ccccc1`, 1.1%.
In the case of `Cc1nc(CN2CCN(c3ccc(Cl)cn3)CC2)no1`, the cytotoxicity at 10 µM stood at 1.3%.
As to `CCN(Cc1ccco1)C(=O)C1=NN(c2ccccc2)C(=O)CN1`, the cytotoxicity at 10 µM stood at 6.35%.
For `C=C(C)CN(CC)C(=O)c1cc(F)ccc1NS(C)(=O)=O`, the cytotoxicity at 10 µM is -2.12%.
With `CCn1ccnc1CN1CCN(c2ncnc3ccsc23)CC1`, the cytotoxicity at 10 µM is 5.39%.
The same measure for `COc1ncccc1CNC(=O)c1c[nH]c(=O)c(Br)c1`: -2.62%; for `NC(=O)N1CCCC1COC(=O)c1ccc(F)cc1Br` (centres undefined): 0.616%.
As for `Cc1noc(-c2cccnc2N2CCOC(C)(c3cnn(C)c3)C2)n1` (centres undefined), the cytotoxicity at 10 µM was 4.08%.
Consider `O=C(N1CCN(CCO)CC1)C1(O)Cc2ccccc2C1`, for which the cytotoxicity at 10 µM is -2.92%.
The same measure for `Cc1nn(C)c(N2CCCN(C)CC2)c1CNC(=O)CC1CCCC1`: -7.43%; for `CC(C)(C)OC(=O)NCC1CCCCN1Cc1cccc(C(N)=O)c1` (centres undefined): -2.27%; for `Cc1cnc(NC(=O)N2CCC(N3CCCCC3=O)CC2)s1`: -0.772%.
The same measure for `CN(CC(=O)Nc1cc(-c2cc(Cl)cc(Cl)c2)[nH]n1)S(C)(=O)=O`: 6.72%; for `CC(C)(C)CC(=O)Nc1ccccc1SCC(N)=O`: -138%; for `C1CN(c2nc(C3CC3)ns2)CCS1`: -11.6%.
The same measure for `COc1ccc2cc(CN(C)C(C)c3nc(C(C)(C)C)no3)ccc2c1` (centres undefined): 1.44%; for `CC(C)c1nnc2n1CCN(C(=O)c1ccc(OCC3CC3)nc1)C2`: -0.556%.
On to `CS(=O)(=O)NCC1CCCCN1C(=O)c1ccc(Br)s1` (centres undefined), for which the cytotoxicity at 10 µM worked out at 1.58%.
Regarding `CNC(=O)NC(C)c1nc(-c2ccccc2)c[nH]1` (centres undefined), the cytotoxicity at 10 µM came to 0.995%.
`COc1c(Br)cccc1CCNC(=O)c1ncoc1C`: the cytotoxicity at 10 µM came out at 3.39%.
The same measure for `Cc1nc(NC(=O)C2CCCN(C(=O)C3CC3)C2)sc1C` (centres undefined): 3.71%; for `CC(=O)Nc1ccc(CNc2ccn(Cc3ccccc3)n2)cc1`: 10.1%; for `CC(=O)c1cc(C(=O)NC2(c3ccccc3)CCC2)n(C)c1`: -11.7%.
In the case of `O=C(Nc1cc(-n2cccc2)ccc1F)N1CCCC1`, the cytotoxicity at 10 µM was -4.22%.
Under `NC(=O)N1CCCN(C(=O)Nc2cc(-n3cccc3)ccc2F)CC1` stands -2.09%; under `CN1CC(C(=O)NCCc2ccc(F)c(Br)c2)CC1=O` (centres undefined), 3.57%; under `CCCn1ccc2cc(NC(=O)NCCn3cnnc3CC)ccc21`, 2.47%.
Consider `CC(C)Oc1ccc(CSc2nnc(CN3CCCC3=O)o2)cc1`, for which the cytotoxicity at 10 µM was -1.71%.
Under `CCNC(=O)N1CCCCC1CCNS(C)(=O)=O` (centres undefined) stands -7.71%.
In the case of `CCCN1CCN(Cc2nccn2CC)C(C)C1` (centres undefined), the cytotoxicity at 10 µM amounted to 8.14%.
Under `COc1ccc(CCC2CCCN(C(=O)CCc3cc(O)no3)C2)cc1` (centres undefined) stands -3.66%; under `CCCc1cc(C(=O)N2Cc3ccccc3C2)[nH]n1`, 2.02%; under `O=C(CN1C(=O)CCNC1=O)N1CCOC(c2ccc(Cl)c(Cl)c2)C1` (centres undefined), 6.28%.
Regarding `Cc1cc(C)c(-n2cc(CCO)cn2)cc1C`, the cytotoxicity at 10 µM was 0.334%.
Under `Clc1cc(NCc2ccncc2)nc2[nH]ccc12` stands 6.58%; under `c1ccc2sc(N3CCCC4(CCOC4)C3)nc2c1` (centres undefined), -5.08%.
The same measure for `COc1cc(-c2nc3c([nH]2)CCCNC3=O)ccc1O`: 16.9%; for `CCn1c(CN2CCCC2)nnc1C1CCN(Cc2cc(C)no2)CC1`: 3.6%.
The same measure for `CCc1cnc(NCC(c2ccncc2)N2CCOCC2)nc1` (centres undefined): 8.71%; for `O=c1cc(N2CCCCC2)cnn1CCCn1cccn1`: -48.9%; for `Cc1ccccc1[C@@H]1CN(CCCS(=O)(=O)N(C)C)C[C@H]1C(=O)O`: -5.51%.
In the case of `CC(=O)N[C@@H](CC(C)C)C(=O)N1CCC(n2cc(CC(C)C)nn2)CC1`, the cytotoxicity at 10 µM is -10.8%.
Under `CCO[C@H]1COC[C@@H]1NC(=O)c1c[nH]nc1C1CCCCC1` stands -3.13%; under `Cc1cn2cc(-c3nc4c([nH]3)CCCNC4=O)nc2s1`, 5.48%.
As for `COc1ccc(OCc2nc(C(=O)N3CCC(NC(C)=O)C3)co2)cc1` (centres undefined), the cytotoxicity at 10 µM is -1.21%.
The same measure for `CN(Cc1noc2c1CCCC2)C(=O)CN1C(=O)COc2ccccc21`: -55.1%; for `COc1ccc([C@@H]2CN(c3cc(C(=O)O)ccn3)C[C@H]2N(C)C)cc1`: 10.3%; for `CCc1cnc(NCCCN2CCC(O)CC2)nc1`: 3.44%.
As to `Cc1ccccc1CN(C)C(=O)CN1CCCC(Cn2cncn2)C1` (centres undefined), the cytotoxicity at 10 µM is -2.87%.
As to `CCOCCN1CCN(CCCS(C)(=O)=O)CC1C` (centres undefined), the cytotoxicity at 10 µM was -4.14%.
Under `CN(Cc1ccccc1C#N)C1CCN(CCc2ccccn2)CC1` stands -6.55%.
Under `Cc1noc(C)c1CN(C)CC(c1cccs1)N1CCOCC1` (centres undefined) stands -4.98%; under `COC(=O)c1cc(C(=O)N2CCOC(C)(C)C2)n(-c2ccccc2)n1`, -2.81%; under `Cc1cnn(CCNCc2nc(-c3ccccn3)no2)c1`, -8%.
Regarding `O=C(Cc1ccc2c(c1)OCCO2)NC1CCCCC1`, the cytotoxicity at 10 µM was -12.3%.
Consider `CCc1noc(C(C)N2CCN(CC)CC2)n1` (centres undefined), for which the cytotoxicity at 10 µM is -6.01%.
Consider `Cn1c(CN2CCCC(c3noc(C4CC4)n3)C2)cc(=O)n(C)c1=O` (centres undefined), for which the cytotoxicity at 10 µM was -11.2%.
Under `O=C(NCCc1cccs1)NCC(O)c1cccc(F)c1` (centres undefined) stands -4.07%; under `CC(C)c1ccc(OCC(=O)N2CCOCC2c2ncon2)cc1` (centres undefined), -9.01%; under `CCc1ccsc1C(=O)N1CCN(CC(N)=O)CC1`, -1.1%.
Regarding `CN(Cc1ccco1)C(=O)CN1CCOC(Cn2cccn2)C1` (centres undefined), the cytotoxicity at 10 µM is -9.91%.
The same measure for `Cc1ccc(S(=O)(=O)NCc2cccc(C(=O)N3CCCC3)c2)cc1F`: -14.5%; for `COc1cccc(COCC(=O)N2CCCC2Cn2cccn2)c1` (centres undefined): -0.153%; for `c1ccc2oc(CN3CCOC(Cn4cccn4)C3)nc2c1` (centres undefined): -18.2%.
With `CC(C)OCCCN(Cc1cnn(C)c1)Cc1ccccn1`, the cytotoxicity at 10 µM amounted to 1.24%.
Under `O=S(=O)(C1CC1)N1CCn2cc(CNc3ccccn3)nc2C1` stands 8.04%.
The same measure for `O=C(NCc1cccnc1)C1=NOC2(CCN(C(=O)N3CCCC3)C2)C1` (centres undefined): -4.8%; for `Cc1cnc(N2CCCC3(CCN(Cc4csc(C)n4)C3=O)C2)nc1` (centres undefined): -5.15%.
The same measure for `COCCN1CCO[C@H]2CN(C(=O)c3ccncc3F)C[C@H]21`: -141%; for `CN1CCN(C(=O)CCc2ccccc2)Cc2cccnc21`: -1.04%; for `O=C(NCc1cccs1)[C@H]1CC[C@@H]2[C@@H](CCN2c2ncccn2)O1`: -24.2%.
For the compound `Fc1ccc(CN2CCn3cc(Cn4cccn4)nc3C2)cc1`, the cytotoxicity at 10 µM turned out to be 0.864%.
As for `c1ccc(C[C@H]2CN(C3CCOCC3)CC[C@H]2OCC2CC2)cc1`, the cytotoxicity at 10 µM is 0.994%.
Take `CN(C)C1COC2(CCN(Cc3ccc4c(c3)OCO4)CC2)C1` (centres undefined): the cytotoxicity at 10 µM was -5.19%.
The same measure for `O=C1N(c2cccnc2)CCC12CCCN(Cc1cccnc1)C2` (centres undefined): 0.951%; for `Cc1cccc(C(=O)N2C[C@@H]3C(CC(=O)NC(C)C)[C@@H]3C2)n1` (some centres undefined): -3.69%.
Turning to `CN1C(=O)[C@@H]2CC[C@H]1CN(C(=O)Nc1ccccc1C(F)(F)F)C2`, the cytotoxicity at 10 µM is -2.53%.
